ASAP1 inh: blocks human ASAP1-stimulated Arf1 GTP hydrolysis; inhibition, % at 16.5 µM; GDP FP detection; 360,000 compounds, 0.19% hits; Q9ULH1; in the data active means inhibition above about 25%;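 further: 0% = vehicle with enzyme and substrate and 100% = no enzyme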
LEDGF integ inh: blocks HIV-1 LEDGF/p75-dependent DNA integration; TR-FRET IN-LEDGF/p75 DNA integration, Eu/Cy5; 370,000 compounds, 0.64% hits; inhibition, % at 3.7 µM;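 active means inhibition above the screen-wide mean plus 3 SD, cut at about 13% in these data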;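 further: signal is the Cy5 over europium emission ratio at 671 and 618 nm; 0% = plate median of compound wells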
MBD2 inh: MBD2-methylated oligo binding inhibition; TR-FRET, MBD2 binding to methylated oligonucleotide; inhibition, % at 4.4 µM; 370,000 compounds, 0.31% hits; in the data active means inhibition above about 13%
Target sequence (Q9UBB5 whole entry, looked up): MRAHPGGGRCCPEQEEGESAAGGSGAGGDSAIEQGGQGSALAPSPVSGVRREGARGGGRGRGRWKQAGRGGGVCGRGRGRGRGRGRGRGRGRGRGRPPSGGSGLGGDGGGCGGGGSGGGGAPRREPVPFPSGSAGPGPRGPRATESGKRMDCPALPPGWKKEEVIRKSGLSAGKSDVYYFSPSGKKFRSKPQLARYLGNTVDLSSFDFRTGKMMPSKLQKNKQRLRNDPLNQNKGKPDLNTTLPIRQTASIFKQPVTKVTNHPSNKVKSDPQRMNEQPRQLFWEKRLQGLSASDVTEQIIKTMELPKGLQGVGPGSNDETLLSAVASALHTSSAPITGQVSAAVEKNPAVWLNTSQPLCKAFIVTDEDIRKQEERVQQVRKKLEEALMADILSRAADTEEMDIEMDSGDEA
UHRF1 binding: blocks human UHRF1 binding to methylated DNA. AID 687016. 370,000 compounds, 0.75% hits. UHRF1 binding to methylated oligo, TR-FRET. Q96T88. inhibition, % at 4.4 µM; in the data active means inhibition above about 21%;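 further: UHRF1 SRA domain binding a hemimethylated CpG hairpin DNA probe; 0% = median of test compound wells and 100% = reference inhibitor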
TDP2 inh: TDP2 (human) inhibition, absorbance primary screen | O95551 | recombinant TDP2, T5PNP hydrolysis, p-nitrophenol absorbance 415 nm | inhibition, % at 12.8 µM | 370,000 compounds, 0.34% hits | AID 720702;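 active means inhibition above the mean of all tested compounds plus 3 SD, set per campaign, cut at about 25% in these data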;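 further: 0% = DMSO with enzyme and 100% = buffer with substrate but no TDP2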
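Material: recombinant human TDP2; quantity: TDP2 enzyme at 120 nM final; medium: Tris-HCl pH 7.5 with MgCl2; compound: single concentration, 12.8 µM nominal, with 1% DMSO; incubation: 2 h enzyme incubation at 37 °C; signal: epi absorbance; measure: percent inhibition; benchmarks: high control without enzyme, low control DMSO plus TDP2; repeats: singlicate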
ARFGAP1 inhibitor: inhibits rat ARF GTPase activating protein 1 | Q62848 | Arfgap1-stimulated ARF1 GTP hydrolysis, GDP FP detection | inhibition, % at 16.5 µM | 360,000 compounds, 0.26% hits | AID 651572;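 active means inhibition above a per-plate limit, mean inhibition of low control wells plus 3 SD, cut at about 25% in these data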;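 further: 0% = DMSO wells with enzyme and 100% = wells lacking Arfgap1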
Target sequence (Q62848 1-136 limits assumed): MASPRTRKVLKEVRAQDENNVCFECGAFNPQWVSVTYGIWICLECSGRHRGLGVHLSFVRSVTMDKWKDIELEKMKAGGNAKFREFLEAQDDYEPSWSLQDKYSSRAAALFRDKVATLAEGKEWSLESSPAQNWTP
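Repeats: one replicate per compound; assay system: rat Arfgap1 catalytic domain, aa 1-136; times: enzyme reaction 120 min at 25 °C after 20 min preincubation; detection: FP of antibody-bound GDP Alexa 633 tracer, ex 620/em 688 nm; benchmarks: high control wells lacking Arfgap1, low control full reaction with DMSO; reagent: human ARF1(Δ1-17)-GTP substrate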
ASAP1 inh confirm: confirmation of human ASAP1 inhibitors; shares compounds with ASAP1 inh; ASAP1-stimulated Arf1 GTPase, GDP fluorescence polarization; inhibition, % at 16.5 µM; 620 compounds, 37% hits; AID 624431;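 active means mean inhibition over triplicates exceeds the hit threshold derived for the earlier primary screening run, cut at about 25% in these data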
An asterisk follows results filed as active; . = no result shown. A selection: hits, their analogues and other compounds. The true share with any hit is near 2%.

SMILES	ASAP1 inh	LEDGF integ inh	MBD2 inh	UHRF1 binding	TDP2 inh	ARFGAP1 inhibitor	ASAP1 inh confirm
C(=C\c1ccccc1)/CSc1nnc(COc2ccccc2)n1Cc1ccco1	.	3	-7	-1	-5	.	.
COc1cc(/C=C/c2nc(-c3ccccc3O)n[nH]2)cc(OC)c1OC	25*	-2	4	-3	1	24	31*
O=C(CCc1ccccc1)N[C@H]1[C@H](OCc2ccccc2)CCC[C@@]12C(=O)N(Cc1ccccc1)c1ccc(-c3cnccn3)cc12	.	-1	2	1	7	.	.
CC(C)C[C@@H](CN1CCC[C@@H]1CN1C(=O)C(=O)NC[C@@H]1Cc1ccccc1)N1C[C@H](Cc2ccccc2)N(CC2CCCCCC2)C(=O)C1=O	12	3	-6	4	-12	10	.
COc1ccccc1CNc1nc(NCCOc2ccccc2)c2sccc2n1	25*	1	-5	0	0	7	16
O=c1cc(Nc2ccc3c(c2)OCCO3)[nH]c(=O)n1-c1ccc(Br)cc1	-4	-3	-2	0	6	-10	.
CNC(=O)C(=O)Nc1ccc2c(c1)N(S(=O)(=O)c1cccs1)CCC2	29*	1	3	-2	14	2	5
CC(NCc1ccco1)C(=O)N1CCN(c2cccc(C(F)(F)F)c2)CC1 (centres undefined)	.	-2	-1	0	3	.	.
N#Cc1cn(CC(=O)NCCc2c[nH]c3ccccc23)c2ccccc12	27*	1	-1	-1	-14	-8	7
CCCCN1C[C@@H]2CSCCS(=O)(=O)N2C1=O	.	-4	2	1	2	.	.
COn1c(SC2CCCCC2)nc2ccccc2c1=O	74*	-4	1	2	2	-9	-3
COC(=O)[C@H](C(C)C)N(Cc1cn(Cc2ccc(C)cc2)nn1)S(=O)(=O)c1ccccc1Br	.	5	8	15	5	.	.
Cc1nc2sc(C(c3ccco3)N3CCN(c4ccccc4F)CC3)c(O)n2n1 (centres undefined)	-8	1	-4	-4	0	9	.
CC[C@H](CCC(=O)N(c1ccccc1)c1ccccc1)c1ccc(C)cc1	.	2	4	1	4	.	.
CC(=O)C1C(c2ccc(C)cc2)c2c(n[nH]c2C)CC1(C)O (centres undefined)	43*	2	7	23*	4	-10	1
COC(=O)[C@]12C[C@H](CC(=O)N3CCC(c4ccccc4)CC3)C(=O)N(CCc3ccc(OC)c(OC)c3)C1=C[C@H](C1CCCC1)O[C@@H]2C	.	-5	0	4	1	.	.
O=C(N/N=C/c1cccnc1)c1cc2c(ccc3ccccc32)o1	28*	-2	2	-2	-1	25	55*
Cc1ccccc1NC(=O)CSc1nnc(-c2cc(-c3ccccc3)n[nH]2)n1N	.	5	-3	0	0	.	.
CCN(C(=S)NCc1ccccc1)c1cccc2ccccc12	25*	2	4	1	-13	0	2
CC(C)C[C@@H](CNCC(=O)[C@H](Cc1c[nH]c2ccccc12)NC(=O)c1[nH]cnc1C(=O)N[C@@H](C)CN)NC(=O)c1nc[nH]c1C(=O)N[C@@H](CC(=O)O)C(=O)O	-2	-1	5	20	8	-3	.
CC(C)c1ccc(C(=O)NCCCN2CCOCC2)cc1	-7	-3	-2	0	4	-4	.
Oc1cccc(Nc2nc(-c3ccccc3)nc3ccccc23)c1	27*	5	2	4	-2	19	28*
COc1ccc(CC(=O)N/N=C/c2cccnc2)cc1OC	-10	-3	-1	-2	-7	0	.
O=C(Cc1ccccc1[N+](=O)[O-])NC1CC1	-8	2	0	0	3	1	.
CCO[C@H]1OC(C(=O)Nc2ccccc2)=C[C@@H](c2csc3ccccc23)[C@@H]1CCCO	25*	0	-3	0	-19	16	19
SMILES	ASAP1 inh	LEDGF integ inh	MBD2 inh	UHRF1 binding	TDP2 inh	ARFGAP1 inhibitor	ASAP1 inh confirm
COc1ccc(C(=O)Nc2ccc(OCC(F)(F)C(F)F)c(C(F)(F)F)c2)cc1OC	26*	-2	1	-2	-8	-3	26*
COc1ccc(/C=C2\Oc3cc(OC(=O)N4CCOCC4)ccc3C2=O)cc1	33*	2	4	0	3	21	70*
COc1ccc2oc(C(=O)OCC(=O)N3CCCC(C)C3)c(C)c2c1 (centres undefined)	8	-5	6	1	-14	19	.
O=C(COc1ccc(/C=N/NC(=O)c2ccncc2)cc1)Nc1cccc([N+](=O)[O-])c1	29*	0	2	0	-10	7	8
COC(=O)C1=CC[C@@H](NC(=O)OC(C)(C)C)[C@H](O)[C@H]1O[Si](C)(C)C(C)(C)C	.	1	2	-4	0	.	.
CCOC(=O)Nc1ccc2c(c1)C(=NO)c1ccccc1-2	28*	-4	-1	0	7	12	21
Cc1ccc(-c2csc(NC(=O)COc3ccc(N(C)S(=O)(=O)c4ccc(C)cc4)cc3)n2)cc1	25*	-3	6	1	0	4	7
COP(=O)(CC(=O)C(Cc1ccccc1)NC(=O)OC(C)(C)C)OC (centres undefined)	.	-2	8	2	4	.	.
CCNC(=O)C[C@H]1CC[C@H]2[C@@H](COc3ccc(NC(=O)Nc4ccccc4)cc3C(=O)N2C)O1	.	0	12	6	9	.	.
CC(C)c1ccc([C@@H]2O[C@H](CCc3ccccc3)Cc3[nH][nH]c(=O)c32)cc1	28*	4	-3	-4	-8	9	7
C=CCN(C(=O)[C@@H](C)[C@@H](O)c1ccc(Cl)cc1)c1ccccc1	.	4	-4	1	-3	.	.
COC(=O)C1=C(C)OC(N)=C(C#N)C1c1cccnc1 (centres undefined)	-6	-2	2	-4	1	8	.
O=C1NC(=S)S/C1=C\c1cc2ccccc2nc1N1CCCCC1	-7	2	4	78*	8	-2	.
CCNC(=O)c1ccc(CSc2nc3ccccc3s2)cc1	27*	2	1	-1	4	12	8
COc1ccc(CCNC(=O)c2c(N)[nH]c(C(=O)c3ccccc3)c2-c2ccc(N(C)C)cc2)cc1	.	1	0	3	-10	.	.
CC(=O)Nc1ccc(NC(=O)C(C)OC(=O)CN(C)S(=O)(=O)c2ccc(Cl)cc2)cc1 (centres undefined)	0	-1	4	-1	7	8	.
O=C(c1n[nH]c(=O)c2ccccc12)N1CCN(S(=O)(=O)c2ccccc2Cl)CC1	25*	1	-1	-1	-13	-1	1
COc1ccc(S(=O)(=O)Nc2cccc3ccc(O)cc23)cc1	6	0	-3	-2	2	10	.
